According to ChEMBL document CHEMBL1909630, “Azaxanthene based selective glucocorticoid receptor modulators: design, synthesis, and pharmacological evaluation of (S)-4-(5-(1-((1,3,4-thiadiazol-2-yl)amino)-2-methyl-1-oxopropan-2-yl)-5H-chromeno[2,3-b]pyridin-2-yl)-2-fluoro-N,N-dimethylbenzamide (BMS-776532) and its methylene homologue …” (J Med Chem, 2011):

Key:
[1] = molecular target: T1, Mineralocorticoid receptor (Homo sapiens, UniProt P08235); test: Agonist activity at human mineralocorticoid receptor expressed in human A549 cells by fluorescence polarization assay; type: functional, cell-based
T1 sequence (P08235 whole entry): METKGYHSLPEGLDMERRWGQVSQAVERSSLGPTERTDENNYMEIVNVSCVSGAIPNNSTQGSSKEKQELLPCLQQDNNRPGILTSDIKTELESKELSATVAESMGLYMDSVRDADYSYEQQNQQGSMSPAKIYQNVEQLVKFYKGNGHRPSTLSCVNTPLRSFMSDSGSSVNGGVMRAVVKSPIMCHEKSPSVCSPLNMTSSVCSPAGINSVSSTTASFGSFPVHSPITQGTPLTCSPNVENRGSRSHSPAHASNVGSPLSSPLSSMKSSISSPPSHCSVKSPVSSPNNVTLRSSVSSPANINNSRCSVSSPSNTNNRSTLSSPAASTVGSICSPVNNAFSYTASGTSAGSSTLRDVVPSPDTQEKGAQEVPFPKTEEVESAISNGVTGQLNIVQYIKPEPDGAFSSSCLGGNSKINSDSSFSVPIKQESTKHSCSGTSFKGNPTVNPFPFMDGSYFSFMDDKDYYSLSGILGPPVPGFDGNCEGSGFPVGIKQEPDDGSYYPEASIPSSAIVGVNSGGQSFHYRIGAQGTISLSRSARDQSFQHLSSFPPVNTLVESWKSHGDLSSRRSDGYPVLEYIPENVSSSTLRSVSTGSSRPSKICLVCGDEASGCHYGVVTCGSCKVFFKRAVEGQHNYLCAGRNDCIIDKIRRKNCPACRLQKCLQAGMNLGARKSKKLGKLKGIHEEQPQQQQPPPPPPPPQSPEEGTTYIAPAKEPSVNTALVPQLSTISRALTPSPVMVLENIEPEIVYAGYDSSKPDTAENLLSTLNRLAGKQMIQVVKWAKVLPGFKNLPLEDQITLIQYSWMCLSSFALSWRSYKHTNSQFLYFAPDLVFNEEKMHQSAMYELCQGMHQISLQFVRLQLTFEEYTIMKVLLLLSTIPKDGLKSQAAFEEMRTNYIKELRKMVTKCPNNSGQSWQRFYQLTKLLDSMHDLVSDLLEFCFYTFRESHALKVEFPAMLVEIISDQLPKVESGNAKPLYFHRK

[2] = system: Blood; test: Antiinflammatory activity in human whole blood assessed as inhibition of LPS-induced TNFalpha production after overnight incubation by ELISA relative to Dexamethasone; type: functional
How it was run: (§1)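 Whole blood from two donors per experiment was collected into ACD-A. Compounds were added and the blood was incubated about 20 h at 37 °C under 5% CO2. Blood was then stimulated for 5 h with LPS (final 100 ng/mL, for TNFα) or IL-1β (final 10 ng/mL, for IL-8). Plasma TNFα or IL-8 was measured by ELISA. Efficacy was expressed as % of dexamethasone, and values are means of at least two experiments.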

[3] = molecular target: T2, Progesterone receptor (Homo sapiens, UniProt P06401); test: Displacement of fluorescently labeled ligand from progesterone receptor by fluorescence polarization assay
T2 sequence (P06401 whole entry): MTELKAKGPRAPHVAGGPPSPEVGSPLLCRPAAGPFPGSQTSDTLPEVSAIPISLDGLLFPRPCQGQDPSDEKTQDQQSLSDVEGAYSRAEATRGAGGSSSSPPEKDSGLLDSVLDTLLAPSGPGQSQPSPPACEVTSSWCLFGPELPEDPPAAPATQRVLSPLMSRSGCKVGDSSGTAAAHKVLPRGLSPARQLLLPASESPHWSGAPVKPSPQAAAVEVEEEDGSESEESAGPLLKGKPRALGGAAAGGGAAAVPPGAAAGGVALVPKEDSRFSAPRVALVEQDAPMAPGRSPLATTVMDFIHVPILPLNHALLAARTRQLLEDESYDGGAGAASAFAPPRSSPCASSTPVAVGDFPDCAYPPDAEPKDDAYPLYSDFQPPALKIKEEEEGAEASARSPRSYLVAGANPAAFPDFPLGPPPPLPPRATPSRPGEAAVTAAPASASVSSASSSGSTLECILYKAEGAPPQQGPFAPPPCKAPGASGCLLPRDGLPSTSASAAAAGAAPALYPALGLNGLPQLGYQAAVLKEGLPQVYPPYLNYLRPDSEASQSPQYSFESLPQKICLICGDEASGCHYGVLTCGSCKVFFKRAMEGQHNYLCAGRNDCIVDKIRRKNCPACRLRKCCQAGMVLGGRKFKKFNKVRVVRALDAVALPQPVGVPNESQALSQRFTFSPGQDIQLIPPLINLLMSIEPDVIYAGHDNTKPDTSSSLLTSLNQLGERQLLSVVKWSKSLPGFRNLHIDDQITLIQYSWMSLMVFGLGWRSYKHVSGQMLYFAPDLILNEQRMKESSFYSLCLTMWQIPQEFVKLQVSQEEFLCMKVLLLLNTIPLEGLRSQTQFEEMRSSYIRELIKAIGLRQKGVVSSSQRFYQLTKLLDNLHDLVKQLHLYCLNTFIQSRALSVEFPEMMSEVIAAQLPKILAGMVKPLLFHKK

[4] = Clearance in Sprague-Dawley rat at 1 mg/kg, iv; type: ADME, organism-based; set-up: dose 1 mg/kg, route intravenous; details: in vivo
How it was run: (§2)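 Male Sprague-Dawley rats received a single intravenous (1 mg/kg) or oral (10 or 50 mg/kg) dose. Plasma pharmacokinetic parameters were derived from these profiles.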

[5] = system: Blood; test: Antiinflammatory activity in human whole blood assessed as inhibition of IL-1beta-induced IL-8 production after overnight incubation by ELISA relative to Dexamethasone; type: functional; how it was run: as §1
[6] = Oral bioavailability in Sprague-Dawley rat at 10 mg/kg; type: ADME, organism-based; details: in vivo; how it was run: as §2
[7] = Cmax in Sprague-Dawley rat at 10 mg/kg, po; type: ADME, organism-based; set-up: dose 10 mg/kg, route oral; details: in vivo; how it was run: as §2
[8] = system: Blood; test: Antiinflammatory activity in human whole blood assessed as inhibition of IL-1beta-induced IL-8 production after overnight incubation by ELISA; type: functional, tissue-based; how it was run: as §1
[9] = Cmax in Sprague-Dawley rat at 50 mg/kg, po; type: ADME, organism-based; set-up: dose 50 mg/kg, route oral; details: in vivo; how it was run: as §2

Compound: CN(C)C(=O)c1ccc(-c2ccc3c(n2)Oc2ccccc2[C@H]3C(C)(C)C(=O)Nc2nncs2)cc1F
- EC50 [1]: > 5000 nM
- Imax [2]: 83%
- Ki [3]: 1530 nM
- clearance [4]: 49.5 mL/min/kg
- Imax [5]: 70%
- bioavailability [6]: 20%
- Cmax [7]: 285 ng/mL
- EC50 [8]: 1140 nM
- Cmax [9]: 3210 ng/mL

Compound: CCN(C)C(=O)c1ccc(-c2ccc3c(n2)Oc2ccccc2[C@@H]3C(C)(C)C(=O)Nc2nncs2)cc1F
- EC50 [1]: > 5000 nM
- Imax [2]: 91%
- Ki [3]: 1830 nM
- clearance [4]: 34 mL/min/kg
- Imax [5]: 88%
- bioavailability [6]: 17%
- Cmax [7]: 351 ng/mL
- EC50 [8]: 628 nM
- Cmax [9]: 3080 ng/mL
